Each compound was assayed on L1210 (assay: Activity against lymphocytic murine leukemia cell line L1210 using MTS/PES microculture tetrazolium assay). Conditions: Mus musculus.
Format: functional, cell-based
Method in brief: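 L1210 cells kept in RPMI-1640 with 10% FBS and penicillin/streptomycin, 37 °C, 5% CO2. Seeded at 1×10^5/mL. DMSO stocks diluted in medium to six concentrations, 2×10⁻³ to 1×10⁻⁸ M, in triplicate; final DMSO 1% at top dose, otherwise <0.25%. Incubated 65 h, then MTS/PES for 3 h, A490. Inhibition relative to DMSO control; IC50 by probit regression; repeated at least twice.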

SMILES	IC50
CC(=O)Nc1ccc(/C=N/NC(=O)NO)cc1	944 µM
O=C(NO)N/N=C/c1cccc([N+](=O)[O-])c1	399 µM
N#Cc1ccc(/C=N/NC(=O)NO)cc1	208 µM
COc1cccc(/C=N/NC(=O)NO)c1	369 µM
O=C(NO)N/N=C/c1cc([N+](=O)[O-])cc([N+](=O)[O-])c1O	821 µM
Cc1cccc(/C=N/NC(=O)NO)n1	891 µM
NNC(N)=O [HYDRAZINECARBOXAMIDE]	> 2190 µM
O=C(NO)N/N=C/c1c[nH]c2ccccc12	477 µM
Cc1c2ccccc2c(/C=N/NC(=O)NO)c2ccccc12	4.4 µM
O=C(NO)N/N=C/c1ccc(O)c(O)c1O	2.7 µM
COc1ccc(/C=N/NC(=O)NO)cc1	317 µM
NNC(=O)NO	282 µM
O=C(NO)N/N=C/c1cc(Cl)cc(Cl)c1O	6.5 µM
CN(C)c1ccc(/C=N/NC(=O)NO)cc1	446 µM
O=C(NO)N/N=C/c1ccc([N+](=O)[O-])s1	10.6 µM
O=C(NO)N/N=C/c1cccnc1	607 µM

Next, values leading:

IC50	SMILES
37.7 µM	COc1cc(Br)cc(/C=N/NC(=O)NO)c1O
48.1 µM	O=C(NO)N/N=C/c1ccc(OCc2ccccc2)cc1
32.2 µM	CC(C)c1ccc2occ(/C=N/NC(=O)NO)c(=O)c2c1
42.7 µM	O=C(NO)N/N=C/c1ccc(-c2ccccc2)cc1
39.5 µM	O=C(NO)N/N=C/c1cccc(C(F)(F)F)c1
10.1 µM	O=C(NO)N/N=C/c1cc(Br)ccc1O
178 µM	O=C(NO)N/N=C/c1ccc2c(c1)OCCO2
91.4 µM	COc1cc(O)c(/C=N/NC(=O)NO)c(OC)c1
28.2 µM	O=C(NO)N/N=C/c1coc2c(Cl)cc(Cl)cc2c1=O
80.4 µM	O=C(NO)N/N=C/c1cccc(I)c1
30.1 µM	COc1ccc(OC)c(/C=N/NC(=O)NO)c1
7.2 µM	O=C(NO)N/N=C/c1cc(Br)cc(Br)c1O
131 µM	O=C(NO)N/N=C/c1ccc(O)cc1O
60.2 µM	COc1ccc(/C=N/NC(=O)NO)c(O)c1
4.7 µM	O=C(NO)N/N=C/c1cc(I)cc(I)c1O
5.4 µM	O=C(NO)N/N=C/c1c2ccccc2c(Cl)c2ccccc12

— ChEMBL document CHEMBL1135806, “Synthesis, biological evaluation, and quantitative structure-activity relationship analysis of new Schiff bases of hydroxysemicarbazide as potential antitumor agents” (J Med Chem, 2002)
